Data taken from ChEMBL document CHEMBL3856193, “Combretastatin A-4 analogues with benzoxazolone scaffold: Synthesis, structure and biological activity” (Eur J Med Chem, 2016).
Activity calls are given as the source filed them. The calls are words filed in the database; no cut-off is given here.

How the values were obtained:
[1] = Cell cycle arrest in human HepG2 cells assessed as decrease in S phase at growth inhibitory IC50 measured after 24 hrs by propidium iodide-staining based FACS analysis; assay type: functional
Colon 26 = experiment: Potency index, ratio of combretastatin A-4 IC50 to compound IC50 for mouse Colon 26 cells; assay type: functional
[2] = Cell cycle arrest in human HepG2 cells assessed as accumulation in G2/M phase at growth inhibitory IC50 measured after 8 hrs by propidium iodide-staining based FACS analysis (reference value: 28%); assay type: functional; design: scale not given: the % may be the effect or the level left
[3] = Cell cycle arrest in human HepG2 cells assessed as accumulation of hypoploid sub-G1 cells at growth inhibitory IC50 measured after 72 hrs by propidium iodide-staining based FACS analysis; assay type: functional
[4] = Cell cycle arrest in human HepG2 cells assessed as decrease in accumulation of G2/M phase at growth inhibitory IC50 measured after 72 hrs by propidium iodide-staining based FACS analysis; assay type: functional
K562 = experiment: Cytostatic activity against human K562 cells up to 25 uM measured after 72 hrs by MTT assay; assay type: functional, cell-based
Summary of the method: (§1)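 Cells seeded at 1 x 10^4/100 µL, treated 24 h later with drug diluted from 2 mmol/L DMSO stock (0.01% DMSO final), 72 h incubation. MTT added for 3 h at 37°C, formazan dissolved in 0.1 N HCl/isopropanol, OD read at 550/630 nm. Eight replicates per concentration, mean ± SD. IC50 from curve fitting. Cells kept at 37°C in humidified CO2.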

[5] = Growth inhibition of human K562 cells measured after 72 hrs by MTT assay; assay type: functional, cell-based; conditions: K562, 72 h; summary of the method: as §1
[6] = Antiproliferative activity against CA-4-resistant human MDA-MB-231 cells measured after 72 hrs by MTT assay; assay type: functional, cell-based; conditions: MDA-MB-231, 72 h; summary of the method: as §1
Sus scrofa [7] = species: Sus scrofa; experiment: Induction of porcine brain tubulin polymerization assessed as time required to reach maxium effect at 10 uM measured every 1 min for 40 mins in presence of GTP
[8] = Antiproliferative activity against CA-4-resistant human A549 cells measured after 72 hrs by MTT assay; assay type: functional, cell-based; conditions: A549, 72 h
Summary of the method: (§2)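 Cells seeded at 1 × 10^4 per well and left 24 h, then exposed to graded compound concentrations (stock 2 mmol/L in DMSO, final DMSO 0.01% in medium) for 72 h at 37 °C in humidified CO2. MTT (5 mg/mL) added for 3 h; formazan dissolved in 0.1 N HCl/isopropanol and read at 550/630 nm. Eight replicate wells per concentration; IC50 from curve fitting.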

[9] = Cell cycle arrest in human HepG2 cells assessed as >4N DNA content at growth inhibitory IC50 measured after 24 hrs by propidium iodide-staining based FACS analysis relative to control; assay type: functional; design: scale not given: the % may be the effect or the level left
[10] = Growth inhibition of human EAhy926 cells measured after 72 hrs by MTT assay; assay type: functional, cell-based; conditions: EA.hy 926, 72 h; summary of the method: as §1
[11] = Cell cycle arrest in human HepG2 cells assessed as decrease in G0/G1 phase at growth inhibitory IC50 measured after 24 hrs by propidium iodide-staining based FACS analysis; assay type: functional
HepG2 [12] = experiment: Induction of apoptosis in human HepG2 cells assessed as increase in apoptotic cells at growth inhibitory IC50 measured after 48 hrs by Annexin V-FITC/propidium iodide staining-based flow cytometric analysis relative to control; assay type: functional, cell-based
HepG2 [13] = experiment: Inhibition of beta-tubulin polymerization in human HepG2 cells assessed as DNA fragmentation at 185 to 190 nM measured after 24 hrs by DAPI staining based immunofluorescence analysis; assay type: cell-based
Summary of the method: (§3)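 HepG2 cells grown on coverslips were treated 24 h with 185 nM drug, with 0.01% DMSO vehicle as control. Cells fixed in 3.7% buffered paraformaldehyde and immunostained for β-tubulin (AlexaFluor-488 secondary, 40 min). F-actin labelled with phalloidin, DNA with DAPI mounting medium. Imaged by fluorescence microscopy.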

A549 = experiment: Potency index, ratio of combretastatin A-4 IC50 to compound IC50 for human A549 cells; assay type: functional
HepG2 [14] = experiment: Induction of apoptosis in human HepG2 cells assessed as necrotic cells at 0.19 to 0.28 uM measured after 48 hrs by Annexin V-FITC/propidium iodide staining-based flow cytometric analysis relative to control; assay type: functional
EA.hy 926 [15] = experiment: Induction of apoptosis in human EAhy926 cells assessed as necrotic cells at 0.19 to 0.28 uM measured after 48 hrs by Annexin V-FITC/propidium iodide staining-based flow cytometric analysis relative to control; assay type: functional
[16] = Cell cycle arrest in human HepG2 cells assessed as increase in G2/M phase accumulation at growth inhibitory IC50 after 8 hrs by propidium iodide-staining based FACS analysis relative to combretastatin A-4; assay type: functional; design: scale not given: the % may be the effect or the level left
[17] = Cytotoxicity against human NHEK measured after 72 hrs by MTT assay; assay type: toxicity; summary of the method: as §1
[18] = Antiproliferative activity against mouse Colon 26 cells measured after 72 hrs by MTT assay; assay type: functional, cell-based; conditions: Colon 26, 72 h; summary of the method: as §2
[19] = Antiproliferative activity against human MCF7 cells measured after 72 hrs by MTT assay; assay type: functional, cell-based; conditions: MCF7, 72 h; summary of the method: as §1
[20] = Antiproliferative activity against human HaCaT cells measured after 72 hrs by MTT assay; assay type: functional, cell-based; summary of the method: as §2
HepG2 [21] = experiment: Inhibition of beta-tubulin polymerization in human HepG2 cells assessed as multi-polar spindle formation at 185 to 190 nM measured after 24 hrs by DAPI staining based immunofluorescence analysis; assay type: cell-based; summary of the method: as §3
HepG2 [22] = experiment: Inhibition of beta-tubulin polymerization in human HepG2 cells assessed as formation of pseudo G1 phase multinucleated cells at 185 to 190 nM measured after 24 hrs by DAPI staining based immunofluorescence analysis; assay type: cell-based; summary of the method: as §3
HepG2 [23] = experiment: Cytostatic activity against human HepG2 cells up to 25 uM measured after 72 hrs by MTT assay; assay type: functional, cell-based; summary of the method: as §1
EA.hy 926 [24] = experiment: Antiangiogenic activity against human EAhy926 assessed as inhibition of capillary tube formation at 0.28 uM after 72 hrs by matrigel assay; assay type: functional
Summary of the method: (§4)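 EA.hy 926 cells (4 x 10^4) plated onto Matrigel pre-set 30 min at 37°C in complete DMEM; after 24 h medium replaced by EBM2 alone (control) or EBM2 with 0.28 µM or 0.11 µM drug. Capillary tube formation followed by inverted microscopy up to 72 h.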

HT-29 = experiment: Potency index, ratio of IC50 for combretastatin A-4 to IC50 for test compound against human HT-29 cells; assay type: functional
HepG2 [25] = experiment: Inhibition of beta-tubulin polymerization in human HepG2 cells assessed as mitotic slippage at 185 to 190 nM measured after 24 hrs by DAPI staining based immunofluorescence analysis; assay type: cell-based; summary of the method: as §3
HepG2 [26] = experiment: Induction of micronuclei formation in human HepG2 cells at 185 to 190 nM measured after 24 hrs by DAPI staining based immunofluorescence analysis; assay type: functional, cell-based; summary of the method: as §3
HepG2 [27] = experiment: Inhibition of beta-tubulin polymerization in human HepG2 cells assessed as induction of mitotic ploidity at 185 to 190 nM measured after 24 hrs by DAPI staining based immunofluorescence analysis; assay type: cell-based; summary of the method: as §3
EA.hy 926 [28] = experiment: Induction of apoptosis in human EAhy926 cells assessed as increase in apoptotic cells at growth inhibitory IC50 measured after 48 hrs by Annexin V-FITC/propidium iodide staining-based flow cytometric analysis relative to control; assay type: functional, cell-based
Sus scrofa [29] = species: Sus scrofa; experiment: Inhibition of porcine brain tubulin polymerization at 50 uM measured every 1 min for 40 mins in presence of GTP
[30] = Growth inhibition of human HepG2 cells measured after 72 hrs by MTT assay; assay type: functional, cell-based; conditions: HepG2, 72 h; summary of the method: as §1
[31] = Antiproliferative activity against CA-4-resistant human HT-29 cells measured after 72 hrs by MTT assay; assay type: functional, cell-based; conditions: HT-29, 72 h; summary of the method: as §2
[32] = Cell cycle arrest in human HepG2 cells assessed as accumulation of cells with 4N DNA content at growth inhibitory IC50 measured after 24 hrs by propidium iodide-staining based FACS analysis relative to control; assay type: functional; design: scale not given: the % may be the effect or the level left
Sus scrofa [33] = species: Sus scrofa; experiment: Inhibition of porcine brain tubulin polymerization measured every 1 min for 40 mins in presence of GTP
Sus scrofa [34] = species: Sus scrofa; experiment: Inhibition of porcine brain tubulin polymerization at 10 uM measured every 1 min for 40 mins in presence of GTP
EA.hy 926 [35] = experiment: Cytostatic activity against human EAhy926 cells up to 25 uM measured after 72 hrs by MTT assay; assay type: functional, cell-based; summary of the method: as §1
[36] = Cytostatic activity against human MCF10A cells assessed as cell survival up to 25 uM measured after 72 hrs by MTT assay relative to control; assay type: ADME, cell-based, MCF-10A; conditions: read-out: Survival
[37] = Cytostatic activity against human MCF7 cells assessed as cell survival up to 25 uM measured after 72 hrs by MTT assay relative to control; assay type: functional
EA.hy 926 [38] = experiment: Antiangiogenic activity against human EAhy926 assessed as inhibition of capillary tube formation at 0.11 uM after 72 hrs by matrigel assay; assay type: functional; summary of the method: as §4
HepG2 [39] = experiment: Induction of apoptosis in human HepG2 cells assessed as necrotic cells at 0.11 uM measured after 48 hrs by Annexin V-FITC/propidium iodide staining-based flow cytometric analysis relative to control; assay type: functional
[40] = Antiproliferative activity against human MCF10A cells measured after 72 hrs by MTT assay; assay type: cell-based; conditions: MCF-10A; summary of the method: as §2
[41] = Cytostatic activity against human MDA-MB-231 cells assessed as cell survival up to 25 uM measured after 72 hrs by MTT assay relative to control; assay type: functional
[42] = Cytostatic activity against human HaCaT cells assessed as cell survival up to 25 uM measured after 72 hrs by MTT assay relative to control; assay type: functional
[43] = Cytostatic activity against human NHEK cells assessed as cell survival up to 25 uM measured after 72 hrs by MTT assay relative to control; assay type: ADME, cell-based; conditions: read-out: Survival
EA.hy 926 [44] = experiment: Induction of apoptosis in human EAhy926 cells assessed as necrotic cells at 0.11 uM measured after 48 hrs by Annexin V-FITC/propidium iodide staining-based flow cytometric analysis relative to control; assay type: functional
[45] = Solubility of compound in water; assay type: physicochemical; conditions: buffer

## COc1cc(/C=C\c2ccc3c(c2)oc(=O)n3C)cc(OC)c1OC
[1]
  Activity: Active
Colon 26
  Ratio IC50: 9
[2]
  Activity: 39%
[3]
  Activity: Active
[4]
  Activity: Active
K562
  Activity: Active
[5]
  IC50: 730 nM
[6]
  IC50: 168 nM
Sus scrofa [7]
  TIME: 0.333 h
[8]
  IC50: 60 nM
[9]
  Activity: 9%
[10]
  IC50: 280 nM
[11]
  Activity: Active
HepG2 [12]
  Activity: Active
HepG2 [13]
  inhibition: Active
A549
  Ratio IC50: 50
HepG2 [14]
  Activity: 20%
EA.hy 926 [15]
  Activity: 20%
[16]
  Activity: 6%
[17]
  Activity: Non-Toxic
[18]
  IC50: 50 nM
[19]
  IC50: 70 nM
[20]
  IC50: 60 nM
HepG2 [21]
  inhibition: Active
HepG2 [22]
  inhibition: Active
HepG2 [23]
  Activity: Active
EA.hy 926 [24]
  inhibition: Active
HT-29
  Ratio IC50: >10
HepG2 [25]
  inhibition: Active
HepG2 [26]
  Activity: Active
HepG2 [27]
  inhibition: Active
EA.hy 926 [28]
  Activity: Active
Sus scrofa [29]
  inhibition: Active
[30]
  IC50: 190 nM
[31]
  IC50: 250 nM
[32]
  Activity: 80%
Sus scrofa [33]
  inhibition: Dose-dependent effect
Sus scrofa [34]
  inhibition: 40%
EA.hy 926 [35]
  Activity: Active
[36]
  viability at 72 h: 70%

## COc1ccc(/C=C\c2cc(OC)c(OC)c(OC)c2)cc1O [COMBRETASTATIN A4]
[1]
  Activity: Active
[2]
  Activity: 33%
[3]
  Activity: Active
[4]
  Activity: Active
[5]
  IC50: < 100 nM
Sus scrofa [7]
  TIME: 0.383 h
[8]
  IC50: 3010 nM
[9]
  Activity: 9%
[37]
  Survival: 35%
EA.hy 926 [38]
  inhibition: Active
[10]
  IC50: 170 nM
[11]
  Activity: Active
HepG2 [12]
  Activity: Active
HepG2 [39]
  Activity: 20%
[18]
  IC50: 440 nM
[40]
  IC50: 1170 nM
[41]
  Survival: 50%
EA.hy 926 [28]
  Activity: Active
Sus scrofa [29]
  inhibition: Active
[42]
  Survival: 15%
[30]
  IC50: 110 nM
[31]
  IC50: 2610 nM
[32]
  Activity: 77%
Sus scrofa [34]
  inhibition: Active
[43]
  viability at 72 h: 40%
EA.hy 926 [44]
  Activity: 20%

## COc1ccc(/C=C\c2cc(OC)c(OC)c(OC)c2)cc1N.Cl
[45]
  solubility: Soluble
